Rows were chosen to be rich in hits. Some 4.9% of all compounds tested hit in one or more screens of this group.
STAT3 blocker: inhibitors of IL-6 induced STAT3 signaling | U3A cells, IL-6 STAT3-luciferase reporter, luminescence; host cell line lacks STAT1 | AID 862 | hit rate 0.89% among 190,000 | inhibition, % at 5.5 µM;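 active = inhibition above the mean inhibition across all screened compounds plus 3 SD, cut at about 44% in these data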;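 also: 0% = DMSO only wells and 100% = 100 µM nifuroxazide control wells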
STAT1 act: increases IFN-gamma driven STAT1 reporter signal; NIH 3T3 STAT1-luciferase reporter, luminescence; 100% = IFN-gamma alone, no compound; activation (% of control), % at 5.5 µM; hit rate 2.6% among 200,000;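 active = activation above the screen-wide mean activation plus 3 SD, cut at about 130% in these data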;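 also: raw ratio to IFN-gamma control signal so 100% means no change and 0% no light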
APP 5'UTR act: APP 5'UTR luciferase reporter activation. SH-SY5Y APP 5'UTR luciferase reporter, luminescence; zero percent = DMSO vehicle wells. activation, % at 2 µM. hit rate 1% among 190,000. AID 1276;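 active = activation above a set limit, based on mean plus 3 SD of controls, cut at about 140% in these data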
NF-kB neuron act: compounds increasing NF-kB expression in human neuronal cells | hit rate 1.6% among 190,000 | fold change at 12.5 µM | NF-kB reporter expression; stronger effect = higher value | AID 1239; in the data active = fold change above about 3.3
STAT1 inh: reduces IFN-gamma driven STAT1 reporter signal; NIH 3T3 STAT1-luciferase reporter, luminescence; inhibition, % at 5.5 µM; hit rate 0.35% among 200,000;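 active = inhibition above a set limit, the mean inhibition across all tested compounds plus 3 SD, cut at about 34% in these data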;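 also: 0% = IFN-gamma with DMSO and 100% = IFN-gamma with 300 µM nifuroxazide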
STAT3 activator: activators of IL-6 induced STAT3 signaling. U3A cells, IL-6 STAT3-luciferase reporter, luminescence; 100% = signal with IL-6 EC80 alone. activation (% of control), % at 5.6 µM. hit rate 0.91% among 190,000;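 active = activation above the screen-wide mean of compound activation plus 3 SD, cut at about 130% in these data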;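 also: 0% = background luminescence of wells with medium and substrate only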
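Test system: human U3A cells carrying STAT3-luciferase construct; control set: IL-6-only wells as 100% reference; timing: compound pre-incubation 1 h before IL-6, then 6 h stimulation at 37 °C; also added: IL-6 stimulus at 33 ng/mL final; evaluation: % activation versus median of IL-6-stimulated wells; detection: reporter luminescence signal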
An asterisk follows results filed as active; . = no result shown.

SMILES | STAT3 blocker | STAT1 act | APP 5'UTR act | NF-kB neuron act | STAT1 inh | STAT3 activator
CCCc1cc(=O)[nH]c(SCC(=O)NN(c2ccccc2)c2ccccc2)n1 | 5 | 103 | -4 | 0.82 | -5 | 103
O=C(NC1CCCCC1)c1noc2c1CCCCC2 | -1 | 149* | 131 | 1.4 | -54 | 106
CCc1cccc(C)c1NC(=O)C(c1ccccc1)N1CCC1=O (stereo not drawn) | -1 | 102 | -4 | 0.94 | -2 | 105
Cc1cc(C(=O)CN2C(=O)c3ccccc3S2(=O)=O)c(C)n1CC1CCCO1 (stereo not drawn) | 112* | 27 | -86 | 0.32 | 79* | 10
Cc1ccnc2ccc(-c3nc4ccccc4o3)cc12 | -58 | 136* | 20 | 1.9 | -40 | 153*
COCc1cc(C)n(CC(=O)Nc2cc(C)cc(C)c2)c(=O)c1C#N | -2 | 91 | -25 | 1.1 | 9 | 106
Nc1nnc(SCc2coc(-c3ccc(Cl)cc3)n2)s1 | 6 | 143* | 46 | 1.9 | -47 | 96
CC(=O)Nc1nonc1NC(C)=O | 1 | 103 | -4 | 1.1 | -3 | 103
N/C(=N\OC(=O)c1ccc2ccccc2c1)c1ccncc1 | 15 | 148* | 149* | 1.2 | -54 | 89
NNC(=O)c1ccc(COc2cccc3ccccc23)cc1 | 2 | 105 | 13 | 0.81 | -5 | 95
CCC(C)n1c(SCc2ccc([N+](=O)[O-])cc2)nc2ccsc2c1=O (stereo not drawn) | 9 | 86 | -15 | 0.94 | 15 | 93
O=C(NCCCc1ccccc1)c1cnc2n(c1=O)CCS2 | -14 | 139* | 47 | 1.9 | -38 | 115
CCOC(=O)c1nc(Nc2cc(C)cc(C)c2)c2ccccc2n1 | 26 | 101 | 7 | 0.76 | -2 | 83
O=C(COc1ccccc1F)NCc1ccc(-n2cccc2)cc1 | 0 | 102 | 22 | 1.3 | -3 | 103
Nc1c(C(=O)Nc2nc3ccccc3s2)sc2nc(-c3cccs3)ccc12 | 18 | 140* | 110 | 2.1 | -51 | 91
Cc1ccc(NC(=O)NNC(=O)c2ccccc2)cc1 | 1 | 104 | -1 | 1.3 | -6 | 102
O=C(Nc1nnc(-c2ccccc2)s1)c1ccc(F)cc1 | 6 | 122 | 82 | 1.5 | -26 | 98
CC(C)c1ccc(/C=N/NC(=O)CC(=O)NCc2ccccc2)cc1 | 0 | 104 | -2 | 1.1 | -5 | 112
CCOc1ccc(-n2ccnc2SCC(=O)Nc2cc(C)on2)cc1 | 7 | 97 | -2 | 1.1 | 2 | 96
COc1ccccc1Nc1nc(N)nc(-c2cc3ccccc3o2)n1 | 8 | 117 | 31 | 1.2 | -18 | 98
Cc1ccc(CNc2ccc3c(c2)ncn3C)cc1 | -9 | 139* | 107 | 3.3 | -42 | 112
CC1CCN(C(=O)CSc2nc3ccccc3s2)CC1 | -24 | 132* | 94 | 2.8 | -35 | 124
Cc1c(-c2nnc(SCC(=O)O)n2-c2ccccc2Br)nnn1-c1ccccc1 | 5 | 99 | 15 | 1.2 | 1 | 99
CCn1c(SCC(=O)N/N=C(\C)c2ccncc2)nnc1-c1ccccc1 | -2 | 94 | -9 | 1.1 | 5 | 103
O=[N+]([O-])c1ccccc1S(=O)(=O)NCc1cccnc1 | 3 | 93 | -2 | 1.1 | 6 | 99
SMILES | STAT3 blocker | STAT1 act | APP 5'UTR act | NF-kB neuron act | STAT1 inh | STAT3 activator
COCCNc1oc(-c2ccc(Cl)cc2)nc1C#N | 2 | 129* | 50 | 2.4 | -32 | 101
Cc1ccc(N=C/C(C(=O)C(F)(F)F)=C(\O)c2cccs2)cc1 | 84* | 51 | 190* | 2.7 | 54* | 27
CC(C)(C)C1CCc2c(C(=O)N/N=C/c3cccs3)csc2C1 (stereo not drawn) | -14 | 129* | 17 | 2.4 | -33 | 115
CCc1c(C)nc2ncnn2c1N1CCN(S(=O)(=O)c2ccc(OC)cc2)CC1 | 38 | 74 | -12 | 0.92 | 27 | 71
CC(C)N(CCNC(=O)c1oc(=O)c2ccccc2c1-c1ccccc1)Cc1ccco1 | -2 | 97 | 34 | 1.6 | 2 | 103
N#Cc1c(/N=C/C=C/c2ccccc2)sc2c1CCCC2 | 13 | 92 | 5 | 1 | 9 | 94
O=C(O)c1cc(N/N=C/C(Cl)=C/c2ccccc2)ccc1Cl | 51* | 45 | 120 | 0.96 | 59* | 62
CCCc1cc(C(=O)Nc2ccc(F)cc2F)no1 | 7 | 130* | 34 | 1.9 | -33 | 98
CCCn1ncc(CN2CCC(N3CCC(C(=O)N4CCOCC4)CC3)CC2)c1C | 5 | 94 | 2 | 1.1 | 4 | 99
COc1ccccc1/C=C/C=N/NC(=O)c1ccccn1 | 28 | 133* | 121 | 4.6* | -35 | 80
COc1ccc(C(=O)N2c3ccccc3C=CC2C#N)cc1 (stereo not drawn) | 6 | 98 | -10 | 1.3 | 2 | 91
CC(=O)Cc1nsc(NC(=O)c2cccc(F)c2)n1 | 2 | 142* | -1 | 1.8 | -43 | 103
O=C(Nc1nc2ccccc2[nH]1)c1cccs1 | 25 | 123 | 166* | 3.8* | -22 | 82
O=C(N/N=C\c1ccccc1)c1ccccc1-n1cccc1 | -15 | 100 | -1 | 1 | -1 | 114
CC(NC(=O)Nc1nnc(C(F)(F)F)s1)(C(F)(F)F)C(F)(F)F | 82* | 43 | -1 | 0.49 | 62* | 31
Cc1ccc(C(=O)Nc2nc3ccc(S(C)(=O)=O)cc3s2)s1 | 13 | 146* | 33 | 2.5 | -50 | 92
Cc1ccc(-c2ccc(C(=O)O)c(C)n2)cc1 | -1 | 103 | 15 | 1.2 | -3 | 100
O=c1oc2ccccc2c(Nc2ccc3ccccc3c2)c1[N+](=O)[O-] | -33 | 90 | 2 | 1 | 11 | 133*
c1ccc(-c2nccc(-c3ccc4c(c3)OCO4)n2)cc1 | -33 | 134* | 47 | 2 | -38 | 130
CC1CCC/C(=C\Nc2ccc(O)cc2)C1=O (stereo not drawn) | 10 | 136* | -1 | 2.1 | -40 | 95
C=CCNC(=S)Nc1cccc2[nH]ncc12 | 4 | 109 | 13 | 1.1 | -12 | 98
O=C(NC(=S)Nc1ccc2cn[nH]c2c1)c1ccccc1 | -8 | 148* | 44 | 1 | -53 | 113
Cc1ccc2[nH]c(O)c(N=NC(=O)C3CC3c3ccccc3)c2c1Br (stereo not drawn) | 7 | 96 | -8 | 1.2 | 5 | 96
COc1cc(-n2nnnc2SC)c(OC)cc1Cl | 7 | 97 | -6 | 3.6* | 2 | 100
O=C(NC(C(=O)c1ccccc1)N1CCCCC1)c1ccccc1 (stereo not drawn) | -8 | 113 | 3 | 1.6 | -12 | 110
COc1ccc(OC)c(NC(=O)c2cccnc2Sc2ccccc2)c1 | 3 | 95 | -4 | 0.98 | 6 | 96

Screening results as filed in PubChem.
